ChEMBL document CHEMBL3352143, “Cytotoxic and anti-inflammatory prenylated benzoylphloroglucinols and xanthones from the twigs of Garcinia esculenta” (J Nat Prod, 2014)

How the values were obtained:
[1] = system: RAW264.7; experiment: Anti-inflammatory activity in mouse RAW264.7 cells assessed as inhibition of IFN-gamma plus LPS-induced NO production; type: functional, cell-based
How it was run: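 Murine macrophage RAW264.7 cells stimulated with IFN-γ plus LPS; NO output quantified as nitrite in the medium. Indomethacin served as positive control, and results are expressed as IC50.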

[2] = Cytotoxicity against human HL7702 cells by MTT assay; type: cell-based; details: L02
How it was run: (§1)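 MTT viability read-out, run in parallel on human HepG2 (hepatocellular carcinoma), MCF-7 and MDA-MB-231 (breast adenocarcinoma) cancer lines and HL-7702 normal human hepatic cells. Paclitaxel was the positive control, and results are expressed as IC50.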

[3] = system: MCF7; experiment: Cytotoxicity against human MCF7 cells by MTT assay; type: functional, cell-based; how it was run: as §1
[4] = system: HepG2; experiment: Cytotoxicity against human HepG2 cells by MTT assay; type: functional, cell-based; how it was run: as §1
[5] = system: MDA-MB-231; experiment: Cytotoxicity against human MDA-MB-231 cells by MTT assay; type: functional, cell-based; how it was run: as §1

Q: For `C=C(C)C(CC=C(C)C)C[C@]12C[C@H](CC=C(C)C)C(C)(C)[C@](CC=C(C)C)(C(=O)c3c1oc1cc(O)c(O)cc1c3=O)C2=O` (stereo not given in full), which IC50 [1] is on record?
A: 17 µM

Q: What about the IC50 [2] of the same compound?
A: > 10 µM

Q: What about the IC50 [3] of the same compound?
A: > 10 µM

Q: What about the IC50 [4] of the same compound?
A: > 10 µM

Q: And the IC50 [5]?
A: > 10 µM

Q: Which IC50 [2] does the source give for `CC(=O)O[C@H]1C(=O)[C@@]2(C)[C@H]([C@H](OC(=O)c3ccccc3)[C@]3(O)C[C@H](OC(=O)[C@H](O)[C@@H](NC(=O)c4ccccc4)c4ccccc4)C(C)=C1C3(C)C)[C@]1(OC(C)=O)CO[C@@H]1C[C@@H]2O` [PACLITAXEL] here?
A: 1.1 µM

Q: What about the IC50 [3] of the same compound?
A: 0.0015 µM

Q: And the IC50 [4]?
A: 0.0046 µM

Q: And the IC50 [5]?
A: 0.0082 µM

Q: For `C=C(C)C(O)C[C@H](C[C@@]12C[C@@H](CC=C(C)C)C(C)(C)[C@@](CC=C(C)C)(C(=O)C(C(=O)c3ccc(O)c(O)c3)=C1O)C2=O)C(=C)C` (stereo not given in full) [GARCIMULTIFLORONE E], which IC50 [1] is on record?
A: 1.1 µM

Q: What about the IC50 [2] of the same compound?
A: > 10 µM

Q: And the IC50 [3]?
A: 9.8 µM

Q: And the IC50 [4]?
A: > 10 µM

Q: And the IC50 [5]?
A: > 10 µM

Q: For `CC1=C[C@H]2c3c(c(O)c(O)c4oc5cc(O)cc(O)c5c(=O)c34)[C@H](c3cc(O)c(O)c4oc5cc(O)cc(O)c5c(=O)c34)[C@H]2C(C)(C)C1`, which IC50 [1] is on record?
A: 41.9 µM

Q: And the IC50 [2]?
A: > 10 µM

Q: And the IC50 [3]?
A: > 10 µM

Q: And the IC50 [4]?
A: > 10 µM

Q: What about the IC50 [5] of the same compound?
A: > 10 µM

Q: For `C=C(C)C(CC=C(C)C)C[C@@]12C[C@@H](C[C@H](O)C(C)(C)OC)C(C)(C)[C@@](CC=C(C)C)(C(=O)C(C(=O)c3ccc(O)c(O)c3)=C1O)C2=O` (stereo not given in full), which IC50 [1] is on record?
A: 24.9 µM

Q: And the IC50 [2]?
A: > 10 µM

Q: What about the IC50 [3] of the same compound?
A: > 10 µM

Q: What about the IC50 [4] of the same compound?
A: > 10 µM

Q: And the IC50 [5]?
A: > 10 µM

Q: With `CC(C)=CC[C@H]1C[C@@]23C[C@@H](CC=C(C)C)C(C)(C)[C@@](CC=C(C)C)(C(=O)C(C(=O)c4ccc(O)c(O)c4)=C2OC1(C)C)C3=O` [CAMBOGIN] as the compound, how does the IC50 [1] read?
A: 19.2 µM

Q: And the IC50 [2]?
A: 9.3 µM

Q: And the IC50 [3]?
A: 4.8 µM

Q: What about the IC50 [4] of the same compound?
A: 7.3 µM

Q: What about the IC50 [5] of the same compound?
A: 5.7 µM

Q: What does the source list for `C=C(C)C(C[C@@H](O)C(=C)C)C[C@@]12C[C@@H](CC=C(C)C)C(C)(C)[C@@](CC=C(C)C)(C(=O)C(C(=O)c3ccc(O)c(O)c3)=C1O)C2=O` (stereo not given in full)?
A: IC50 [1]: 19.1 µM; IC50 [2]: > 10 µM; IC50 [3]: > 10 µM; IC50 [4]: > 10 µM; IC50 [5]: > 10 µM

Q: What does the source list for `C=C(C)C(CC=C(C)C)C[C@@]12C[C@H]3[C@@H](C=C(C)C)[C@@](C(=O)c4ccc(O)c(O)c4)(C1=O)C(=O)[C@@](CC=C(C)C)(C2=O)C3(C)C` (stereo not given in full)?
A: IC50 [1]: > 50 µM; IC50 [2]: > 10 µM; IC50 [3]: > 10 µM; IC50 [4]: > 10 µM; IC50 [5]: 9.1 µM

Q: Which IC50 [1] does the source give for `CC1(C)C=Cc2c(c(O)cc3oc4cc(O)cc(O)c4c(=O)c23)O1` [TOXYLOXANTHONE B] here?
A: > 50 µM

Q: What about the IC50 [2] of the same compound?
A: > 10 µM

Q: And the IC50 [3]?
A: > 10 µM

Q: What about the IC50 [4] of the same compound?
A: > 10 µM

Q: And the IC50 [5]?
A: > 10 µM

Q: For `CC(C)=CCc1c(O)cc2oc3ccc(O)cc3c(=O)c2c1O`, which IC50 [1] is on record?
A: 21.3 µM

Q: What about the IC50 [2] of the same compound?
A: > 10 µM

Q: And the IC50 [3]?
A: > 10 µM

Q: And the IC50 [4]?
A: > 10 µM

Q: What about the IC50 [5] of the same compound?
A: > 10 µM

Q: With `O=c1c2cc(O)c(O)cc2oc2cc(O)cc(O)c12` as the compound, how does the IC50 [1] read?
A: 43 µM

Q: What about the IC50 [2] of the same compound?
A: > 10 µM

Q: What about the IC50 [3] of the same compound?
A: > 10 µM

Q: And the IC50 [4]?
A: > 10 µM

Q: And the IC50 [5]?
A: > 10 µM

Q: With `CC(C)=CC[C@H]1C[C@@]23C[C@H](CC=C(C)C)C(C)(C)[C@@](CC=C(C)C)(C(=O)C(OC(=O)c4ccc(O)c(O)c4)=C2OC1(C)C)C3=O` as the compound, how does the IC50 [1] read?
A: 39.1 µM

Q: And the IC50 [2]?
A: > 10 µM

Q: And the IC50 [3]?
A: > 10 µM

Q: And the IC50 [4]?
A: > 10 µM

Q: What about the IC50 [5] of the same compound?
A: > 10 µM

Q: With `C=C(C)C(O)C[C@H](C[C@]12C[C@@H](CC=C(C)C)C(C)(C)[C@](CC=C(C)C)(C1=O)c1oc3cc(O)c(O)cc3c(=O)c1C2=O)C(=C)C` (stereo not given in full) as the compound, how does the IC50 [1] read?
A: 12.9 µM

Q: What about the IC50 [2] of the same compound?
A: > 10 µM

Q: What about the IC50 [3] of the same compound?
A: > 10 µM

Q: What about the IC50 [4] of the same compound?
A: > 10 µM

Q: And the IC50 [5]?
A: > 10 µM

Q: For `C=C(C)[C@@H]1C[C@]23C[C@H](CC=C(C)C)C(C)(C)[C@](CC=C(C)C)(C(=O)C(C(=O)c4ccc(O)c(O)c4)=C2O[C@H]1C=C(C)C)C3=O` [GARCINIALIPTONE B], which IC50 [1] is on record?
A: 21.3 µM

Q: And the IC50 [2]?
A: > 10 µM

Q: What about the IC50 [3] of the same compound?
A: > 10 µM

Q: What about the IC50 [4] of the same compound?
A: > 10 µM

Q: And the IC50 [5]?
A: > 10 µM

Q: For `COc1ccc2c(c1)c(CC(=O)O)c(C)n2C(=O)c1ccc(Cl)cc1` [INDOMETHACIN], which IC50 [1] is on record?
A: 3.9 µM

Q: With `CC1(C)CCc2c(c(O)cc3oc4cc(O)cc(O)c4c(=O)c23)O1` [HYPERXANTHONE E] as the compound, how does the IC50 [1] read?
A: 4 µM

Q: What about the IC50 [2] of the same compound?
A: > 10 µM

Q: And the IC50 [3]?
A: > 10 µM

Q: What about the IC50 [4] of the same compound?
A: > 10 µM

Q: What about the IC50 [5] of the same compound?
A: > 10 µM

Q: With `C=C(C)C(C[C@H](O)C(=C)C)C[C@@]12C[C@@H](CC=C(C)C)C(C)(C)[C@@](CC=C(C)C)(C(=O)C(C(=O)c3ccc(O)c(O)c3)=C1O)C2=O` (stereo not given in full) as the compound, how does the IC50 [1] read?
A: 29.1 µM

Q: What about the IC50 [2] of the same compound?
A: > 10 µM

Q: What about the IC50 [3] of the same compound?
A: > 10 µM

Q: And the IC50 [4]?
A: > 10 µM

Q: What about the IC50 [5] of the same compound?
A: > 10 µM

Q: With `CC(C)=CCc1cc(O)c(O)c2oc3cc4c(c(O)c3c(=O)c12)C=CC(C)(C)O4` as the compound, how does the IC50 [1] read?
A: > 50 µM

Q: And the IC50 [2]?
A: > 10 µM

Q: And the IC50 [3]?
A: > 10 µM

Q: What about the IC50 [4] of the same compound?
A: > 10 µM

Q: And the IC50 [5]?
A: > 10 µM

Q: For `CC1(C)Oc2cc3oc4ccc(O)cc4c(=O)c3c(O)c2CC1O` (stereo not given), which IC50 [1] is on record?
A: 15.9 µM

Q: And the IC50 [2]?
A: > 10 µM

Q: What about the IC50 [3] of the same compound?
A: > 10 µM

Q: And the IC50 [4]?
A: > 10 µM

Q: And the IC50 [5]?
A: > 10 µM

Q: Which IC50 [1] does the source give for `C=C(C)[C@H](CC=C(C)C)C[C@@]12C[C@@H](CC=C(C)C)C(C)(C)[C@@](CC=C(C)C)(C(=O)C(C(=O)c3ccc(O)c(O)c3)=C1O)C2=O` [GUTTIFERONE F] here?
A: 14.1 µM

Q: What about the IC50 [2] of the same compound?
A: 9.6 µM

Q: What about the IC50 [3] of the same compound?
A: > 10 µM

Q: And the IC50 [4]?
A: > 10 µM

Q: And the IC50 [5]?
A: 7.9 µM

Q: For `CC(C)=CCc1c(O)cc(O)c2oc3cc(O)cc(O)c3c(=O)c12`, which IC50 [1] is on record?
A: 6.4 µM

Q: And the IC50 [2]?
A: > 10 µM

Q: What about the IC50 [3] of the same compound?
A: > 10 µM

Q: And the IC50 [4]?
A: > 10 µM

Q: What about the IC50 [5] of the same compound?
A: > 10 µM

Q: What does the source list for `CC(C)=CCc1c(O)cc2oc3cc(O)c(O)c(CC=C(C)C)c3c(=O)c2c1O`?
A: IC50 [1]: > 50 µM; IC50 [2]: > 10 µM; IC50 [3]: > 10 µM; IC50 [4]: > 10 µM; IC50 [5]: 6.6 µM

Q: What does the source list for `CC1(C)C=Cc2c(cc3oc4ccc(O)cc4c(=O)c3c2O)O1`?
A: IC50 [1]: > 50 µM; IC50 [2]: 6.6 µM; IC50 [3]: > 10 µM; IC50 [4]: > 10 µM; IC50 [5]: 6.1 µM
